An excerpt weighted towards active compounds, which were near 2.1% of everything screened.
M1 ag: human M1 muscarinic receptor agonism; P11229; CHO-K1 hM1, Fluo-8 calcium fluorescence, agonist mode; 0% DMSO, 100% acetylcholine EC100; activation, % at 3 µM; hit rate 0.33% among 360,000;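 active means activation above the run's mean compound activation plus 3 SD, cut at about 16% in these data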;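 further: peak over basal fluorescence ratio within a 140 s kinetic read after compound addition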
CHRM5 agonist: agonists of human muscarinic M5 receptor (CHRM5) | P08912 | CHO-K1 hM5 cells, Fluo-8 calcium fluorescence; 0% DMSO wells, 100% maximal acetylcholine response | activation, % at 3 µM | hit rate 0.19% among 360,000 | AID 624037;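 active means activation above the run's mean over test compounds plus 3 SD, cut at about 23% in these data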;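 further: signal is peak over basal fluorescence ratio across the kinetic read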
Target sequence (P08912 whole entry, looked up): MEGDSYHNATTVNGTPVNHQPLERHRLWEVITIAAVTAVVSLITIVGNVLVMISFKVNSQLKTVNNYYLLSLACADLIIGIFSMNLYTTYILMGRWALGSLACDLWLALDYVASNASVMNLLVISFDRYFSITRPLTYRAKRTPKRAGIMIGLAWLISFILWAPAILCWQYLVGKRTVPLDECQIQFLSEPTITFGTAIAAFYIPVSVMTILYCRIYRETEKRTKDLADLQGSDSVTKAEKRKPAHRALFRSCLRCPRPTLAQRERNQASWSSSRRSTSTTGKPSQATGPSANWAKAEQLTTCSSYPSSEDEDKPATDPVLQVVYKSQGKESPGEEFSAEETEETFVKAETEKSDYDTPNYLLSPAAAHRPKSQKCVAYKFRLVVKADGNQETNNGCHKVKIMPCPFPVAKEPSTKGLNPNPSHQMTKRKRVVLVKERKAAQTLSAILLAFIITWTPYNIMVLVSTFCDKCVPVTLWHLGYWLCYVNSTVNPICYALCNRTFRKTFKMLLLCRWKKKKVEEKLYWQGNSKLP
M5 antag: CHRM5 antagonism in calcium assay | inhibition, % at 3 µM | hit rate 0.59% among 360,000 | AID 624040 | CHO-hM5 cells, Fluo-8 calcium fluorescence, ACh EC80 | P08912;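 active means inhibition above a per-plate cutoff, the mean of that plate's test compounds plus 3 SD, cut at about 27% in these data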;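 further: 0% = acetylcholine EC80 with DMSO and 100% = DMSO without agonist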
M5 PAM: potentiates acetylcholine response at human M5 receptor; P08912; CHO-K1 hM5, Fluo-8 calcium, ACh EC20 PAM; 0% = ACh EC20, 100% = ACh EC100; activation, % at 3 µM; hit rate 0.3% among 360,000; AID 624038;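 active means activation above the run cutoff, the mean activation of all test compounds plus 3 SD, cut at about 18% in these data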
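system = human M5 receptor in CHO-K1 cells | reagent = EC20 acetylcholine as agonist stimulus | compound dosing = single-point, 3 µM nominal | incubation = Fluo-8 loading 80 min at 37 °C plus 30 min room temperature | detection = Fluo-8 calcium dye fluorescence, kinetic read | benchmarks = low control EC20 acetylcholine (0%), high control EC100 acetylcholine (100%)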
CHRM1 antagonist: blocks human M1 muscarinic receptor. P11229. CHO-K1 hM1, Fluo-8 calcium fluorescence, ACh EC80 antagonist. inhibition, % at 3 µM. hit rate 1.3% among 360,000. AID 588852;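 active means percent inhibition above its own plate's cutoff, namely the mean of that plate's compound wells plus 3 SD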;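 further: peak over basal fluorescence ratio during 140 s after agonist addition; 0% = ACh EC80 plus DMSO and 100% = DMSO alone without agonist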
CHRM1 PAM: human CHRM1 positive allosteric modulation; P11229; CHO-K1 hM1, Fluo-8 calcium fluorescence, ACh EC20; 0% = ACh EC20, 100% = maximal ACh; activation, % at 3 µM; hit rate 0.088% among 360,000; in the data active means activation above about 19%, passing the limit was not always enough
Numbers without * were called inactive.

SMILES | M1 ag | CHRM5 agonist | M5 antag | M5 PAM | CHRM1 antagonist | CHRM1 PAM
C=CCn1c(NCCO)nc2sc3c(c2c1=O)CCC3 | -0.8 | 0.3 | -0.2 | -4.0 | -3.7 | 3.8
CCSc1nc2ccccc2c(=O)n1CCc1ccc(OC)c(OC)c1 | -3.3 | -2.8 | 17.0 | -20.9 | 24.7* | -9.5
Cc1ccc(S(=O)(=O)N2CC3(O)CN(C(=O)OC(C)C)N(C(=O)OC(C)C)CC3(OC(=O)NCc3ccco3)C2)cc1 (configuration not stated) | -2.4 | 2.3 | 3.2 | -3.6 | 2.6 | -1.3
COc1ccc2c(=O)c(C(=O)NCCc3ccc(OC)c(OC)c3)c[nH]c2c1 | 1.6 | 5.2 | -1.3 | 0.5 | -1.1 | 5.8
NS(=O)(=O)c1ccc(CCNC(=O)c2ccc(Cl)c(S(=O)(=O)N3CCCCC3)c2)cc1 | -1.3 | -3.1 | 7.7 | -14.8 | -4.1 | -5.8
COc1ccc(N(C)S(=O)(=O)c2cccc(C(=O)Nc3nc4ccccc4[nH]3)c2)cc1 | -4.4 | 0.5 | 16.8 | -14.8 | 34.5* | -15.4
C=C1CCN(c2ccc(C(=O)NCc3ccc(C)cc3)cc2[N+](=O)[O-])CC1 | -5.6 | 0.9 | -5.6 | 4.2 | -6.0 | 1.5
c1ccc(-c2cn(-c3ccccc3)c3[n+]2CCS3)cc1 | -7.5 | -5.0 | 8.2 | -4.8 | 14.5 | -6.1
Cc1ccc(C)[n+](CC(=O)c2ccc(-c3ccccc3)cc2)c1 | -15.8 | -9.0 | -7.2 | 4.2 | 43.6* | -34.5
CC(=O)NCCn1c(SCC(=O)c2ccccc2)nc2ccccc2c1=O | -3.3 | 1.0 | 2.2 | -0.8 | -3.7 | 5.9
COc1cccc(Cl)c1NC(=O)N1CCN(c2ccnc3cc(Cl)ccc23)CC1 | -2.2 | -7.3 | 10.8 | -26.2 | 34.3* | -17.3
CC(Oc1ccc(F)cc1)C(=O)Nc1ccc(S(=O)(=O)NC2=NCCCCC2)cc1 (configuration not stated) | 23.6* | 17.3 | 15.2 | -7.4 | -3.8 | 3.4
COC(=O)c1ccc(-c2ccc(/C=N/N3C(=O)C4C5C=CC(C6CC56)C4C3=O)o2)cc1 (configuration not stated) | -1.8 | -0.7 | 12.8 | -8.5 | 4.5 | 0.3
Cc1cccc(NC(=O)C(=O)NCC2CCCN2S(=O)(=O)c2cccs2)c1C (configuration not stated) | -5.0 | -0.5 | -0.9 | 3.2 | -0.2 | -1.6
CCOc1ccccc1-n1c(SC(C)C(=O)NCC2CCCO2)nc2ccccc2c1=O (configuration not stated) | 30.0* | 3.5 | 8.0 | -0.7 | -5.3 | 2.4
Cc1ccc(C(=O)N2CCN(c3ccc([N+](=O)[O-])c(N4CCOCC4)c3)CC2)cc1 | -6.8 | -2.1 | -5.7 | -3.0 | -4.4 | 5.3
Cc1ccc(N2C(=O)C(CN3CCCCC3)C2c2ccccc2)cc1 (configuration not stated) | -5.3 | -8.3 | 1.7 | -0.3 | 0.8 | -4.3
CC(=O)c1ccc(N2CCN(C(=S)Nc3ccc(Oc4ccccc4)cc3)CC2)cc1 | -2.4 | 2.5 | 34.8* | -30.9 | 35.0* | -6.7
Cc1nc(CCNC(=O)C2CCC(=O)N(CCc3cccc(F)c3)C2)sc1C (configuration not stated) | -2.1 | 0.8 | 0.0 | -4.2 | -7.9 | -3.1
CCN1CCCC(OC(=O)Nc2ccccc2)C1 (configuration not stated) | -6.0 | -12.1 | -3.4 | 1.5 | -13.2 | -3.5
Cc1nc(SCC(=O)Nc2nccs2)c(C#N)c(C)c1C | -0.8 | 1.7 | 3.2 | 4.2 | -13.3 | 10.3
Cc1ccc(C)c(C(=O)COC(=O)c2c(-c3ccccc3)noc2C)c1 | -4.0 | -5.2 | 0.1 | 2.4 | -8.6 | 4.8
CCN(CC1CCCN(CCc2cccc(F)c2)C1)C(=O)c1ccoc1C (configuration not stated) | -9.1 | -4.1 | 5.8 | -10.3 | 9.2 | -10.8
COc1ccccc1NC(=O)c1ccccc1-c1nc(-c2ccccc2OC)no1 | -0.2 | 0.5 | 19.6 | -16.4 | 29.3* | -11.3
CC1CCCN(CCCCOc2cccc(Br)c2)C1 (configuration not stated) | -7.2 | -7.8 | 4.8 | -17.5 | 33.1* | -24.5
SMILES | M1 ag | CHRM5 agonist | M5 antag | M5 PAM | CHRM1 antagonist | CHRM1 PAM
CCN(CC)CC#CCC1(O)c2ccccc2-c2ccccc21 | -10.2 | -6.4 | 23.3 | -25.1 | 25.8* | -24.4
Cc1n[nH]c(C)c1CCNC(=O)C1CCC(=O)N(CCc2cccc(F)c2)C1 (configuration not stated) | 4.3 | 2.9 | -6.2 | 23.5* | -14.2 | 18.1
O=C(NC(=S)NCc1cccnc1)c1cc(Br)ccc1Cl | 2.2 | -1.4 | -7.9 | 21.9* | 0.9 | 13.1
CCCCCC(=O)NC(Cc1ccc(OC)c([N+](=O)[O-])c1)C(=O)O (configuration not stated) | -4.4 | -2.3 | 3.8 | 0.2 | 3.5 | 1.4
O=C(CN1C(=O)c2cccnc2Oc2ccc(Cl)cc21)NCCCc1ccccc1 | 1.9 | -0.5 | 16.1 | -13.4 | 30.0* | -8.8
Fc1ccc2nc(C3CCCCN3Cc3nc(CC4CC4)no3)[nH]c2c1 (configuration not stated) | -6.5 | 3.5 | 9.0 | 26.9* | 6.9 | -7.0
CC(Oc1ccc(Br)cc1)C(=O)Nc1ccc(S(=O)(=O)NC2=NCCCCC2)cc1 (configuration not stated) | 28.8* | 29.1* | 18.0 | -9.9 | 17.5 | -8.2
CC(C)CC(NS(=O)(=O)OCC(Cl)(Cl)Cl)c1ccccc1 (configuration not stated) | -6.7 | -8.0 | 12.3 | -24.3 | 34.6* | -21.4
CSc1ccc2c(c1)C(N1CCN(C)CC1)Cc1ccc(F)cc1S2 (configuration not stated) | -6.7 | -15.5 | 28.6* | -29.5 | 69.2* | -26.9
COc1ccc(NC(=O)/C=C/c2cc(OC)c(OC)c(OC)c2)cn1 | -4.1 | 4.9 | 0.1 | 4.9 | -9.7 | 6.6
Cc1noc(C(=O)Nc2ccc(F)c(Cl)c2)c1Cl | -7.5 | 0.5 | 18.6 | -16.5 | 82.8* | -29.9
Nc1c(C(=O)CSc2n[nH]c(-c3ccccc3Br)n2)c(=O)[nH]c(=O)n1C1CC1 | -3.8 | -0.4 | -0.5 | -0.8 | 10.7 | -6.5
Cc1nn(CC(=O)Nc2ccc(C(=O)N3CCCCC3)cc2)c(=O)c2ccccc12 | -6.1 | -1.7 | -0.3 | -5.4 | -8.9 | 6.7
CCOC(=O)C1CCN(C(=O)COC(=O)/C=C/c2cccc(OC)c2OC)CC1 | 19.4* | 24.1* | 2.9 | 0.9 | -8.8 | 14.1
COc1cccc(C2=NOC(C(=O)N3CCN(c4ccccc4)CC3)C2)c1OC (configuration not stated) | -1.2 | 1.5 | 2.4 | -4.1 | -2.5 | 1.7
CC(C)N(C(=O)COC(=O)c1cccnc1Cl)c1ccccc1 | 1.3 | -0.4 | 0.2 | 8.0 | -38.2 | 31.8*
Cc1ccc(C(=O)c2ccc([N+](=O)[O-])cc2)c(C)c1 | -4.2 | -3.7 | 7.6 | -4.4 | -2.0 | -2.2
S=C(NC12CC3CC(CC(C3)C1)C2)N1CCCC1 | -7.3 | -0.1 | 0.3 | -1.9 | -5.5 | 1.7
CCN(CC)c1ccc(Nc2nc(N3CCOCC3)c3ccccc3n2)cc1 | -4.2 | -4.6 | 30.0* | -15.0 | 4.8 | -8.5
Cc1ccc(N(C(=O)NC2CCCCC2)C2=NCCCCC2)cc1 | -12.1 | -8.0 | -4.2 | 0.1 | -8.0 | 5.4
Nc1ncnc2c1ncn2C1CCCO1 (configuration not stated) | 19.5* | 27.6* | 10.1 | -19.1 | -17.1 | -10.5
